Laboratory results taken from ChEMBL document CHEMBL1128416, “Synthesis and evaluation of 6,7-dihydroxy-2,3,4,8,9,13b-hexahydro-1H- benzo[6,7]cyclohepta[1,2,3-ef][3]benzazepine, 6,7-dihydroxy- 1,2,3,4,8,12b-hexahydroanthr[10,4a,4-cd]azepine, and 10-(aminomethyl)-9,10- dihydro-1,2-dihydroxyanthracene as conformationally restricted analogs of …” (J Med Chem, 1995).

Key:
Conditions in all cases: Striatum; Membrane
[1] = biological target: D(1A) dopamine receptor (Rattus norvegicus) (UniProt P18901); assay: Binding affinity to the dopamine receptor D1 by displacing [3H]-SCH- 23390 radio-ligand in rat striatal membranes by using radioligand competition assay.; type: cell membranes
D(1A) dopamine receptor (Rattus norvegicus), sequence (P18901 whole entry): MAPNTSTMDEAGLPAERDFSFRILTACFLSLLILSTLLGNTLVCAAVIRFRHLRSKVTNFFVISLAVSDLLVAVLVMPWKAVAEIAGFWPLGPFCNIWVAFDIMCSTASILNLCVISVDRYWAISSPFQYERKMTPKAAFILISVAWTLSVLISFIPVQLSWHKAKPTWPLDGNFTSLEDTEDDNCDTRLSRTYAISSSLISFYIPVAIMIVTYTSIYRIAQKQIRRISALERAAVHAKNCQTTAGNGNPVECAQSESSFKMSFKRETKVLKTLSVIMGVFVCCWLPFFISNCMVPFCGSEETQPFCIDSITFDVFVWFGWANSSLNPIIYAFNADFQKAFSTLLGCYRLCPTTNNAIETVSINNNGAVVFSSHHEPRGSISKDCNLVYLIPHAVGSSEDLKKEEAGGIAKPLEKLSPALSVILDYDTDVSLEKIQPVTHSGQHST
Outline: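 Striata from male Sprague-Dawley rats (200–400 g), fresh or stored at -70 °C. Homogenized in ice-cold 50 mM HEPES with 4.0 mM MgCl2, pH 7.4, washed twice by centrifugation at 27000g, and resuspended at ~2.0 mg wet weight/mL. Membranes were incubated with 0.3 nM [3H]SCH 23390 and increasing test concentrations for 15 min at 37 °C. Nonspecific binding defined with 1 μM SCH 23390. Filtered, scintillation counted, IC50 derived.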

[2] = biological target: D(2) dopamine receptor (Rattus norvegicus) (UniProt P61169); assay: Binding affinity towards Dopamine receptor D2 by displacing [3H]spiperone radio-ligand in rat striatal membranes by using radioligand competition assay.; type: cell membranes
D(2) dopamine receptor (Rattus norvegicus), sequence (P61169 whole entry): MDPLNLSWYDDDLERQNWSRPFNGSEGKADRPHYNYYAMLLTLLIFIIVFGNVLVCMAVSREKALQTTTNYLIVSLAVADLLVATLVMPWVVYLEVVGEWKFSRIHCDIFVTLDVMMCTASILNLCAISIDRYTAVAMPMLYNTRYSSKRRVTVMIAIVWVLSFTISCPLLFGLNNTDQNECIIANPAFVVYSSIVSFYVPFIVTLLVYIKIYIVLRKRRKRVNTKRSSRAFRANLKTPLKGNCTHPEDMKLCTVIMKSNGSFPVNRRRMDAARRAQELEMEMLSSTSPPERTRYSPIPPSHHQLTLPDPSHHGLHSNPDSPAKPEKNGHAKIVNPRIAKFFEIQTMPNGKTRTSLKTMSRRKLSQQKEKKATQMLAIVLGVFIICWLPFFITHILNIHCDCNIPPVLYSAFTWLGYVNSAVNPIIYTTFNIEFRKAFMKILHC
Outline: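 Same rat striatal membrane preparation as the D1 assay: HEPES/MgCl2 buffer, pH 7.4, 37 °C incubation, filtration and scintillation counting. [3H]spiperone was the radioligand, competed with increasing test concentrations. IC50 derived from the displacement data.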

[3] = biological target: D(1A) dopamine receptor (Rattus norvegicus) (UniProt P18901)

Compound	K0.5 [1]	K0.5 [2]	K0.5 [3]
Oc1cc2c3c(c1O)Cc1ccccc1C3CNCC2 (stereo not given)	590 nM	1250 nM	–
NCC1c2ccccc2Cc2c1ccc(O)c2O (stereo not given)	> 2500 nM	> 2500 nM	–
Oc1cc2c(cc1O)[C@H]1c3ccccc3CN[C@@H]1CC2	–	29 nM	2.4 nM
Oc1cc2c(cc1O)[C@@H](c1ccccc1)CNCC2	11.1 nM	1870 nM	–
Oc1cc2c3c(c1O)CCc1ccccc1C3CNCC2 (stereo not given)	372 nM	2150 nM	–
